GSK3 alpha inh = blockers of GSK3A enzyme activity – biochemical, luminescence, cell-free homogeneous, HTS, primary screen; hit rate 0.1% among 320,000; AID 2650, 2010; inhibition, % at 10 µM; Glycogen synthase kinase-3 alpha (Homo sapiens), P49840; GSK-3 alpha kinase, ADP-Glo luminescence, 60 min;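 active = more than half of replicates show inhibition above 20%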;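 also: GST-tagged GSK-3 alpha with peptide substrate and 25 µM ATP; 0% = DMSO neutral wells and 100% = GW8510 positive control wells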
DYRK1A inh = rat Dyrk1A kinase inhibitors, primary screen, biochemical, single point, plate reader | Dual specificity tyrosine-phosphorylation-regulated kinase 1A (Rattus norvegicus), Q63470 | ADP-Glo luminescence, NFATc1 peptide | inhibition, % at 12.5 µM | hit rate 0.43% among 310,000 | AID 504441, 2011; in the data active = inhibition above about 50%;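 also: plate controls were vehicle with enzyme for no effect and no enzyme for full effect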
STK33 inh = inhibitors of purified STK33 kinase, primary screen, biochemical, ADP-Glo luminescence, homogeneous, cell-free; hit rate 0.073% among 320,000; Serine/threonine-protein kinase 33 (Homo sapiens), Q9BYT3; inhibition, % at 10 µM; AID 2661, 2010; MBP phosphorylation;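 active = inhibition at or above 25%, using the most active replicate where run in duplicate; inactive = inhibition below 25%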
Target sequence (Q9BYT3 whole entry, looked up): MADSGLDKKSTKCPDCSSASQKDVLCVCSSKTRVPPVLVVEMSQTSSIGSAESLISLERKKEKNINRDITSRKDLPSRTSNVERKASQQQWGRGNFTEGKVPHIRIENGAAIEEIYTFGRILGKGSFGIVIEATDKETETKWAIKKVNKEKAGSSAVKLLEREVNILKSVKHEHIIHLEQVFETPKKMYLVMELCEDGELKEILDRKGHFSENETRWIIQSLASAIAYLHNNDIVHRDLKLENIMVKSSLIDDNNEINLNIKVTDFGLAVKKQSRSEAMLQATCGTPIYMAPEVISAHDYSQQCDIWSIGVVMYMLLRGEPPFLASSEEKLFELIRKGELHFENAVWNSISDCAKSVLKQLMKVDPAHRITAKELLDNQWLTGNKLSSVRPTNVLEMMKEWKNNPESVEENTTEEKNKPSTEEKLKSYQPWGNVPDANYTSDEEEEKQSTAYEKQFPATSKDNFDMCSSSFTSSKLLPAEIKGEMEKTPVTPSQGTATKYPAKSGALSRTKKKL
Rce1 inhib = yeast Rce1p protease inhibitors, primary screen, biochemical, fluorescence, cell-free homogeneous. CAAX prenyl protease 2 (Saccharomyces cerevisiae (strain ATCC 204508 / S288c)), Q03530. yeast membranes, quenched prenylated peptide cleavage fluorescence. calls only. hit rate 0.27% among 290,000. AID 2563, 2010;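 active = fall in fluorescence gain of 50% or more versus controls, with final raw signal at or below 3038400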;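 also: plate controls were neutral control wells for no effect and wells lacking membranes for full effect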
AI-2 QS mod = Vibrio harveyi AI-2 quorum sensing modulators, primary screen, JMH597 strain, luminescence/OD600 ratio. hit rate 0.4% among 300,000. activity change, % at 7.5 µM. Vibrio harveyi JMH597 AI-2 luminescence/OD600 ratio, 9 h; active compounds read low; strain lacks LuxN and CqsS sensors; 0 = neutral-control median; in the data active = activity change below about -75%, passing the limit was not always enough;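 also: luminescence divided by OD600 gain over 9 h not by final OD600 alone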
GSK3beta inhib = human GSK3beta kinase inhibitors, primary screen, biochemical, cell-free homogeneous, HTS. AID 2097, 2009. hit rate 0.038% among 300,000. activity score (negative = inhibition), % at 10 µM. GST-GSK3beta kinase, ADP-Glo luminescence, 60 min; active compounds read low. Glycogen synthase kinase-3 beta (Homo sapiens), P49841;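 active = more than half of replicate wells score below -50%, meaning over 50% inhibition versus plate controls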;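 also: 0% = median DMSO wells and -100% = median GW8510 positive control wells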
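test system = GST-tagged human GSK3beta kinase, cell-free | reagent = 25 µM ATP with peptide substrate | dosing = one dose of 10 µM per compound | schedule = 60 min reaction, RT | detection = luminescent ADP-Glo measurement of ADP formed | control set = DMSO neutral wells and GW8510 at 20 µM as positive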
* marks the source's active call; other numbers are inactive results; i = inactive; / = no result given; + = active, no number. The list is not random: actives were taken first. Their share in the collection is about 0.99%.

SMILES	GSK3 alpha inh	DYRK1A inh	STK33 inh	Rce1 inhib	AI-2 QS mod	GSK3beta inhib
COc1ccc(OCC(=O)Nc2ccc(Cl)cc2)cc1	-1.8	0.0	-0.2	i	-18.0	-0.3
NC(=NCCCCCCN=C(N)/N=C(\N)Nc1ccc(Cl)cc1)/N=C(\N)Nc1ccc(Cl)cc1	40.3	20.3	7.0	+	30.0	0.2
CCOc1ccc(/C=C2\SC(=S)N(C)C2=O)cc1OC	-0.3	/	-0.6	i	15.3	-3.0
CCSc1nsc(NC(=O)Nc2ccccc2Cl)n1	/	-2.7	/	/	/	/
CCOC(=O)c1c(NC(=O)COc2ccccc2F)sc2c1CC(C)(C)NC2(C)C	-1.3	/	-1.5	+	13.3	-3.1
COc1ccccc1Nc1nc(NCCO)nc(N)c1[N+](=O)[O-]	59.9*	/	1.9	i	25.0	-27.1
Cc1ccc(C)c(N(CC(=O)NC2CCCC2)S(=O)(=O)c2ccccc2)c1	4.8	-7.0	2.8	/	31.2	2.5
Cc1ccc(C(=O)N(C)Cc2ccc(N3CCOCC3)cc2)cc1S(=O)(=O)NCc1ccccc1	1.1	/	-0.1	/	/	/
O=S(=O)(Nc1cccc2ccccc12)N1CCCC1	-1.7	-5.7	-0.3	+	17.3	-1.3
O=C(Nc1c(C(=O)O)oc2ccc(Br)cc12)c1ccccc1	75.1*	2.0	-0.2	i	-15.9	0.2
N/N=C/C(=N\Nc1ccc(Cl)cc1)C(=O)c1ccncc1	-1.6	2.3	-1.4	i	5.0	-2.4
CCOC(=O)C1=C(COC(=O)COc2ccc(C(=O)CC)cc2)NC(=O)NC1C (stereo not drawn)	-2.3	11.8	-2.4	i	20.6	-0.3
Cc1ccc(CNS(=O)(=O)c2ccc(C)s2)cc1	-5.9	0.3	0.3	i	58.0	-1.4
O=C(CCCNC(=O)c1ccc(Cl)cc1)Nc1ccc(F)c(S(=O)(=O)N2CCOCC2)c1	-0.5	/	-1.4	/	/	/
O=C(NCc1ccc(F)cc1)c1nc(-c2cccs2)no1	-2.2	-2.1	-0.3	i	-76.1*	3.2
Cc1ccc(S(=O)(=O)N2CCN(C(=O)COC(=O)COc3ccccc3C(C)C)CC2)c(C)c1	/	10.8	/	/	/	/
CCN(CC(=O)Nc1ccc(S(=O)(=O)N2CCCC2)cc1)CC(=O)Nc1ccccc1C(F)(F)F	-8.0	/	-2.0	/	/	/
CC(NC(=O)CN1C(=O)NC2(CCCCCC2)C1=O)c1ccccc1 (stereo not drawn)	-1.5	/	-0.3	/	/	/
C[C@@]12CCC=C[C@H]1[C@H](c1ccc3ccccc3c1/C=C/c1ccccc1)N(Cc1ccccc1)C2=O	/	1.2	-1.8	i	23.9	1.5
O=c1[nH]c(=O)n([C@H]2C[C@H](O)[C@@H](CO)O2)cc1C(F)(F)F	-3.1	-2.1	-1.3	i	-108.2*	1.3
CCOC(=O)c1cnc2ccc(Cl)cc2c1N1CCN(C)CC1	64.2*	34.8	3.7	i	-15.8	-42.2
CN(C)c1ccc(O)c2c1CC1CC3C(N(C)C)C(=O)C(C(N)=O)=C(O)[C@@]3(O)C(=O)C1=C2O (stereo partly drawn)	-1.5	8.6	-2.3	i	-120.2*	1.4
CCOC(=O)[C@@H]1[C@H]2COc3ccccc3[C@H]2N2C(=O)N(c3ccc(Cl)cc3)C(=O)[C@]12C	-1.8	13.7	1.0	i	27.5	-2.2
Cc1[nH]c2ccccc2c1C(=O)C(=O)Nc1ccc2c(c1)OCO2	-0.2	3.7	-0.3	i	-3.4	-2.2
Cc1ccc(C(=O)Cn2nnc(-c3ccccc3)n2)cc1	-0.4	2.3	-0.8	i	-92.3*	6.1
O=C(O)CCC(=O)c1ccc(-c2ccccc2)cc1	-3.9	1.6	0.2	+	49.6	2.8
COc1ncnc2sc(-c3ccccc3)cc12	0.3	5.8	0.1	i	27.4	-1.5
